The text below walks through data of PMC12328631 (Nature Communications, 2025).

One data set concerns the target Sec61 translocon (Homo sapiens, UniProt P61619). The experiment in a line: RELITE assay, FLuc equipped with the SP of CD4. The class given is cell-based. The note with it: for response of the RELITE assay (FLuc/RLuc ratio): Fig. S8b; for response of the RELITE assay (FLuc/RLuc ratio) / effect on FLuc activity (FLuc/RLuc ratio): HEK293, 6 hours; for effect on FLuc/RLuc ratio: Fig. 1h, 6 hours of treatment, non-selective Sec61 inhibitors; for effect on FLuc activity (FLuc/RLuc ratio): Tunicamycin 10 μg/ml, Thapsigargin 3 μM.

The test system of data set [1] is Firefly luciferase (FLuc) reporter equipped with the SP of CD4. The data set can be described thus: FLuc enzymatic activity in HEK293 transfected with the IRES-vector. The class given is cell-based, human. The procedure, abridged:
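HEK293 cells were transiently transfected with a bicistronic IRES vector carrying the CD4 signal peptide-FLuc reporter. For fractionation, cells were treated 24 h post-transfection for 6 h, mechanically lysed and ultracentrifuged into P100 and S100 fractions, and FLuc was read on each. For the time course, cells were replated 8 h post-transfection, treated 16 h later, and FLuc was read up to 6 h. For the chase, 100 µg/ml cycloheximide was added for 2 h after 6 h treatment.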

Another data set deals with PD-L1. The class given is cell-based, human. The settings on record: read-out: IC50 (PD-L1-HA protein levels); GB138 stably expressing SPnPD-L1-HA, 0 to 20 μM, 24 hours (Fig. S4). Put shortly:
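GB138 glioblastoma cells stably expressing SPnPD-L1-HA were kept at 37 °C in DMEM with 10% FBS, 2 mM L-Gln and 400 μg/ml G418. Cells were exposed to test compounds at 0 to 20 μM for 24 h. Extracts in Triton-containing B-Buffer were resolved by SDS-PAGE and PD-L1-HA levels quantified by western blot with ECL, using calnexin as loading control. IC50 was taken from the titration curve.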

The subject of a further data set is HA-FLuc. The experiment in a line: HA-FLuc protein levels by western blotting. It counts as cell-based, human. The note with it: total cell extract, 6 h. Put shortly: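 HEK293 cells were transfected with the IRES vector and replated after 8 h, then treated 16 h later for up to 6 h. Total extracts were made in B-Buffer (50 mM HEPES, 150 mM NaCl, 1% Triton X-100, protease inhibitors) and equalised by Bradford. Cytosolic and membrane fractions came from syringe lysis and differential centrifugation. Western blots used anti-HA, with GAPDH and calnexin as fraction markers.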

Another data set relates to GB138 cells. The experiment in a line: Cell viability assay. It counts as cell-based, human. The note with it: GB138 (Fig. S5).

As a reminder, the IC50 is the concentration that inhibits the measured activity by half.

Peptide text beside a SMILES is read from it. * marks the point of attachment. Cbz = O=C(OCc1ccccc1)*

Sequence of Sec61 translocon (P60468 2-96): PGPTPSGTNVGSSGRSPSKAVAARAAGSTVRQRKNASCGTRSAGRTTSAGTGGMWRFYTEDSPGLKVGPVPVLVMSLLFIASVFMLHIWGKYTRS
Sequence of Sec61 translocon (P61619 whole entry): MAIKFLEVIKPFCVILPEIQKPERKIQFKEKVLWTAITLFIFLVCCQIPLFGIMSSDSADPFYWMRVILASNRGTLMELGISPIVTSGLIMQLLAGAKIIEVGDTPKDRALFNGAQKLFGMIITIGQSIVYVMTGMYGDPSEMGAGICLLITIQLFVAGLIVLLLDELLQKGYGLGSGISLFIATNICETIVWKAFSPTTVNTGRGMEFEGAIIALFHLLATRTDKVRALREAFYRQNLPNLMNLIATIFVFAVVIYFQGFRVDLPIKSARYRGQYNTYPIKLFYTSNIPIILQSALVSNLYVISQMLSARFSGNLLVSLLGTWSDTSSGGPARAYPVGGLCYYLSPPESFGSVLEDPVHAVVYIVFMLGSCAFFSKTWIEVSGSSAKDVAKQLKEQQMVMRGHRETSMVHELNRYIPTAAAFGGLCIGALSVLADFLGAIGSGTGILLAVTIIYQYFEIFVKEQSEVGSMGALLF
Sequence of Sec61 translocon (P60059 whole entry, further chain): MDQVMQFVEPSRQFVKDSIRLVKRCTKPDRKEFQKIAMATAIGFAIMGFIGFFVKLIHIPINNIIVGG

`C[C@H]1CCC/C=C/[C@@H]2C[C@H](O)C[C@H]2[C@H](O)/C=C/C(=O)O1` [Brefeldin A]: at Sec61 translocon, the “response of the RELITE assay (FLuc/RLuc ratio)” value (from here on “response … (FLuc/RLuc ratio)”) is recorded as “not responding”.

Regarding `C=C1CN(S(=O)(=O)c2ccc(C)cc2)CCCN(Cc2ccccc2)CCCN(S(=O)(=O)c2ccc(C)cc2)C1` [CADA, Cyclotriazadisulfonamide], the “CADA effect on FLuc activity under co-treatment with cycloheximide (CHX)” value on Sec61 translocon (Fig. S1b, CADA 20 μM + CHX 100 μg/ml, 6 hours) is recorded as “abrogated the CADA effect”. The “FLuc activity after cell fractionation” value in data set [1] (Fig. 1d, S100 vs P100) was “increased FLuc activity only in the cytosolic S100 fraction”. Besides, the IC50 in the data set with PD-L1 was about 20 µM. Also, in the data set on HA-FLuc, the “total HA-FLuc protein levels (western blotting)” value is given as “significant reduction of the total HA-FLuc protein levels”.

For `C[C@@H]1C[C@@H]([C@H](O)CC2CC(=O)NC(=O)C2)C(=O)[C@@H](C)C1` [Cycloheximide], the “response … (FLuc/RLuc ratio)” value at Sec61 translocon is “not responding”.

On to `CC1(C)C(N(O)C(=O)Nc2ccc(Cl)cc2)N(c2ccc(Cl)cc2)C(=O)N1CC(=O)N/N=C/C=C/c1ccc([N+](=O)[O-])o1` (stereo not shown) [Eeyarestatin 1], for which, at Sec61 translocon, the “effect on FLuc/RLuc ratio” value is given as “significant reduction of the FLuc/RLuc ratio”. The “total HA-FLuc protein levels (western blotting)” value in the data set on HA-FLuc is “significant reduction of FLuc protein levels”.

As to `CCN(CCO)CCCC(C)Nc1ccnc2cc(Cl)ccc12` (stereo not shown) [Hydroxychloroquine], the “response … (FLuc/RLuc ratio)” value at Sec61 translocon is listed as “not responding”.

In the case of `CC(C)C[C@@H](C=O)NC(=O)[C@H](CC(C)C)NC(=O)[C@H](CC(C)C)NC(=O)OCc1ccccc1` [MG132] (Cbz-Leu-Leu-Leu-aldehyde), the “FLuc enzymatic activity over time” value in data set [1] (Fig. 1e, up to 6 h) was “time-dependent increment of the FLuc enzymatic activity”.

Regarding `CC(=C\C=C\C(C)=C\[C@H](O)[C@@H](O)C[C@H](C)O)/C=C(C)/C=C/C(=O)O[C@H]1CCCC(=O)O[C@@H]([C@@H](C)C/C(C)=C/[C@@H](C)[C@H](O)C[C@@H](C)O)C/C=C(\C)C[C@@H]1C` [Mycolactone], at Sec61 translocon, the “effect on FLuc/RLuc ratio” value was “significant elevation of the FLuc/RLuc ratio”.

As for `COc1ccc(C[C@H](N)C(=O)N[C@H]2[C@@H](O)[C@H](n3cnc4c(N(C)C)ncnc43)O[C@@H]2CO)cc1` [Puromycin], the “response … (FLuc/RLuc ratio)” value at Sec61 translocon was “not responding”.

As to `C/C=C(/C)C(=O)O[C@H]1C(C)=C2[C@H]([C@@H]1OC(=O)CCCCCCC)[C@@](C)(OC(C)=O)C[C@H](OC(=O)CCC)[C@@]1(O)[C@H]2OC(=O)[C@@]1(C)O` [Thapsigargin], the “effect on FLuc activity (FLuc/RLuc ratio)” value on Sec61 translocon (Fig. S1b) was “failed to increase activity”. Moreover, the “response … (FLuc/RLuc ratio)” value at Sec61 translocon is reported as “not responding”.

As for Tunicamycin, on Sec61 translocon (Fig. S1b), the “effect on FLuc activity (FLuc/RLuc ratio)” value is reported as “significant elevation of the FLuc activity”. Besides, in the data set on GB138 cells, the “toxicity in cell viability assay” value is recorded as “highly toxic for the cells”.
